# Test results: paper PMC9540525 (Cancer, 2022)
# How the values were obtained:
# [1] = Phase 1 study: plasma pharmacokinetics, noncompartmental analysis; assay type: in vivo, human
# [2] = tested on: advanced or unresectable solid tumors, including NENs and R/R NHL; assay: Phase 1 study CC-90011-ST-001: efficacy; assay type: in vivo, human
# Outline: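 Phase 1 open-label multicenter study; adults with advanced NENs or R/R NHL. Test compound given orally once weekly in 28-day cycles (expansion: 60 mg); reductions and interruptions of up to 4 weeks allowed. Investigator-assessed response: RECIST 1.1 (solid tumors), IWG (NHL), PCWG3 (neuroendocrine prostate); FDG PET or PET/CT confirmed CR in FDG-avid tumors. Two-sided 95% Clopper–Pearson CIs; Kaplan–Meier medians.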
# [3] = tested on: patient‐derived xenograft models; conditions: cited from earlier work
# [4] = Phase 1 study: treatment duration, modification, exposure and disposition; assay type: in vivo, human; conditions: dose expansion, NEN cohort, n=16
# [5] = tested on: progastrin‐releasing peptide [pro‐GRP]; assay: Phase 1 study: serum progastrin-releasing peptide; assay type: in vivo, human; conditions: dose expansion, NENs
# [6] = tested on: MMD gene expression in peripheral blood; assay: Phase 1 study: MMD gene expression in peripheral blood; assay type: in vivo, human; conditions: dose expansion, 60 mg once per week
# [7] = tested on: solid tumor cell lines, including small cell lung cancer, and acute myeloid leukemia cell lines; conditions: solid tumor cell lines incl. SCLC, and AML cell lines; cited from earlier work
smiles,measurement,setting,value
COc1ccc(-c2c(-c3ccc(C#N)c(F)c3)nc(N3CCC(N)CC3)n(C)c2=O)cc1F [CC‐90011],accumulation with repeat dosing based on the AUC,"[1]; dose expansion, 60 mg once per week",Negligible accumulation
same,"time of peak CC-90011 concentration after treatment, approximate median","[1]; dose expansion, NEN, n = 16, 60 mg once per week",~4 h
same,terminal half-life,[1]; in words,long terminal half‐life
same,Best overall response: CR,"[2]; dose escalation, n = 50",1 (2.0) no. (%)
same,Best overall response: NE,"[2]; dose escalation, n = 50",4 (8.0) no. (%)
same,Best overall response: PD,"[2]; dose escalation, n = 50",22 (44.0) no. (%)
same,Best overall response: PR,"[2]; dose escalation, n = 50",1 (2.0) no. (%)
same,Best overall response: SD,"[2]; dose escalation, n = 50",22 (44.0) no. (%)
same,Best overall response: SD ≥4 months,"[2]; dose escalation, n = 50",8 (16.0) no. (%)
same,CBR [95% CI],"[2]; dose escalation, n = 50",20 [10.0–33.7] %
same,ORR [95% CI],"[2]; dose escalation, n = 50",4 [0.5–13.7] %
same,mOS [95% CI],"[2]; dose escalation, n = 50",7.8 [6.1–20.1] months
same,mPFS [95% CI],"[2]; dose escalation, n = 50",3.4 [1.7–3.7] months
same,patients with NENs with SD lasting ≥6 months / >6 months,"[2]; dose escalation, grade ≥2 NENs",seven
same,treatment cycle in which the patient with CR was still ongoing,"[2]; dose escalation, one patient with R/R MZL, as of April 2022",58 cycle
same,patients with bronchial NENs with SD after nine or more cycles,[2]; dose expansion,three
same,Best overall response: CR,"[2]; dose expansion, n=19",0 (0.0) no. (%)
same,Best overall response: NE,"[2]; dose expansion, n=19",2 (11.0) no. (%)
same,Best overall response: PD,"[2]; dose expansion, n=19",7 (37.0) no. (%)
same,Best overall response: PR,"[2]; dose expansion, n=19",0 (0.0) no. (%)
same,CBR [95% CI],"[2]; dose expansion, n=19",37 [16.3–61.6] %
same,ORR [95% CI],"[2]; dose expansion, n=19",0 [0.0–17.6] %
same,mOS [95% CI],"[2]; dose expansion, n=19","15.6 [7.0, NE] months"
same,mPFS [95% CI],"[2]; dose expansion, n=19",1.8 [1.1–5.4] months
same,treatment cycle in which the patient with SD was still ongoing,"[2]; dose expansion, one patient with bronchial NENs, as of April 2022",46 cycle
same,median PFS,[2]; patients with bronchial NENs,4.6 months
same,antiproliferative activity in patient-derived xenograft models,[3],demonstrated antiproliferative activity
same,≥1 dose interruption due to AE,[4],10 (63%) n (%)
same,patients in whom pro-GRP levels decreased,[5],15 of 16
same,patients with a pro-GRP decrease >30%,[5],11 of 16
same,downregulation in MMD gene expression in the peripheral blood,[6],≥ 50%
same,antiproliferative activity in vitro,[7],has antiproliferative activity in various solid tumor cell lines in vitro
